We go through 24 compounds from ChEMBL document CHEMBL1140391, “8-Substituted 3,4-dihydroquinolinones as a novel scaffold for atypical antipsychotic activity” (Bioorg Med Chem Lett, 2005).

Where only a bound is given, the exact number is not on record here.

One assay deals with D(2) dopamine receptor (Homo sapiens, UniProt P14416). In words: Binding affinity against Dopamine receptor D2 expressed in CHO cells. The assay is classed as cell-based. The procedure, abridged: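 Radioligand binding with [³H]spiperone on membranes of CHO cells expressing human DA D₂ receptors. Membranes and radioligand were incubated 120 min with or without varying compound concentrations. Haloperidol at high concentration defined nonspecific binding. Bound label was separated by vacuum filtration and counted by liquid scintillation. IC₅₀ was fitted by nonlinear regression and converted to Ki with Cheng–Prusoff.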
Sequence of D(2) dopamine receptor (P14416 whole entry): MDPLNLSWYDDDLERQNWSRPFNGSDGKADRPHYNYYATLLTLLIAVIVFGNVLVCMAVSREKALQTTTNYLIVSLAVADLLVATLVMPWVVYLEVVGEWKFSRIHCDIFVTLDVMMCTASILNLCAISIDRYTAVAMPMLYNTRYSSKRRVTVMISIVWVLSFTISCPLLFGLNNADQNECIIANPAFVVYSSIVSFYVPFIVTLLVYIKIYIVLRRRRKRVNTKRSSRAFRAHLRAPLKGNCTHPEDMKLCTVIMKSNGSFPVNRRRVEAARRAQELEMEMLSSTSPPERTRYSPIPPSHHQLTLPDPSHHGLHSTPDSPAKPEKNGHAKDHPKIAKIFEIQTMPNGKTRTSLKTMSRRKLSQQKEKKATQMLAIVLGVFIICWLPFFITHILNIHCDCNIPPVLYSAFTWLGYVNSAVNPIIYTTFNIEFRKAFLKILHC

Assay [1] concerns the target 5-hydroxytryptamine receptor 2A (Homo sapiens, UniProt P28223). Put plainly: Binding affinity for 5-hydroxytryptamine 2A receptor expressed in 3T3 cells. The assay is classed as cell-based. The procedure, abridged: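 [³H]Ketanserin displacement on membranes of Swiss 3T3 cells expressing human 5-HT2A receptors. Incubation was 120 min across varying compound concentrations. Nonspecific binding came from high unlabeled ketanserin. Bound and free label were separated by vacuum filtration, and bound label was quantified by liquid scintillation. Percent inhibition of specific binding was fitted by nonlinear regression to give IC₅₀, then converted to Ki with Cheng–Prusoff.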

Sequence of 5-hydroxytryptamine receptor 2A (P28223 whole entry): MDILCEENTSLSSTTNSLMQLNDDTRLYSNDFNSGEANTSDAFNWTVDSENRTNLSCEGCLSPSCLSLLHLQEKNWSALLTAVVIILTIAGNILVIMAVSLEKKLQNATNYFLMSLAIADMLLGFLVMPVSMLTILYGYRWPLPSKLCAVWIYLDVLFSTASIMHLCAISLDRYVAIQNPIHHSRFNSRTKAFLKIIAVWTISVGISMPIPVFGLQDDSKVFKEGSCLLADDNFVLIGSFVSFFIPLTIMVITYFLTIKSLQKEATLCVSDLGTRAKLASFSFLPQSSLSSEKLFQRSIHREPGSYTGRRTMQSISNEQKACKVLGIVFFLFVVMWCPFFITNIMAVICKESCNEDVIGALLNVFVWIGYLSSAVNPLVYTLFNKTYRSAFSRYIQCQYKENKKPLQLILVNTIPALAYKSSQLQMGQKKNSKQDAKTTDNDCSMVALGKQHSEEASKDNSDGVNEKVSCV

For the compound `CC1CC(=O)Nc2c(CCN3CCN(c4nsc5ccccc45)CC3)cccc21` (configuration not stated), the Ki (commonly the equilibrium dissociation constant of an inhibitor or competing ligand from its target) on D(2) dopamine receptor was found to be 21 nM; in assay [1] it was 0.22 nM.
The matching figures for `CC(=O)N1CCC(C)c2cccc(CCN3CCN(c4nsc5ccccc45)CC3)c21` (configuration not stated): 17 nM and 0.3 nM.
Regarding `CC1CC(=O)Nc2c(CCN3CCN(c4nsc5ccccc45)CC3)cc(F)cc21` (configuration not stated), the results for the Ki (on D(2) dopamine receptor; in assay [1]) were 15 nM and 0.17 nM, respectively.
The matching figures for `CC1CC(=O)N(C)c2c(CCN3CCN(c4nsc5ccccc45)CC3)cccc21` (configuration not stated): 81 nM and 0.17 nM.
`CC(=O)N1CCC(C)c2c(C)ccc(CCN3CCN(c4noc5ccccc45)CC3)c21` (configuration not stated): the results for the Ki (on D(2) dopamine receptor; in assay [1]) were 17 nM and 0.32 nM, respectively.
The matching figures for `CC1CCN(C(=O)c2ccccc2)c2c(CCN3CCN(c4nsc5ccccc45)CC3)cccc21` (configuration not stated): 16 nM and 0.61 nM.
For the compound `CC(=O)N1CCC(C)c2cc(F)cc(CCN3CCN(c4noc5ccccc45)CC3)c21` (configuration not stated), the Ki at D(2) dopamine receptor was 29 nM; in assay [1], 0.29 nM.
As to `CC1Cc2cccc(CCN3CCN(c4nsc5ccccc45)CC3)c2NC1=O` (configuration not stated), the Ki on D(2) dopamine receptor was 73 nM; in assay [1], 1.06 nM.
On the same counts, the results for `COc1cccc(CC(=O)N2CCC(C)c3cccc(CCN4CCN(c5nsc6ccccc56)CC4)c32)c1` (configuration not stated) are 4 nM and 1.07 nM.
The matching figures for `CC1CC(=O)Nc2c(CCN3CCN(c4nsc5ccccc45)CC3)cc(Cl)cc21` (configuration not stated): > 100 nM and 0.05 nM.
With `CC1CC(=O)Nc2c(CCN3CCN(c4n[s+]([O-])c5ccccc45)CC3)cc(F)cc21` (configuration not stated), the Ki at D(2) dopamine receptor was 92 nM; in assay [1], 2.23 nM.
For `CC1(C)CCNc2c(CCN3CCN(c4nsc5ccccc45)CC3)cccc21`, the Ki was determined as 59 nM at D(2) dopamine receptor and 0.18 nM in assay [1].
As for `CC1(C)CCNc2c(CCN3CCN(c4nsc5ccccc45)CC3)cc(F)cc21`, the results for the Ki (at D(2) dopamine receptor; in assay [1]) were 55 nM and 0.28 nM, respectively.
In the case of `CC(=O)N1CCC(C)c2cc(Cl)cc(CCN3CCN(c4nsc5ccccc45)CC3)c21` (configuration not stated), the values for the Ki (on D(2) dopamine receptor; in assay [1]) were > 50 nM and 0.31 nM, respectively.
The matching figures for `CC1CCN(C(=O)C2CCCCC2)c2c(CCN3CCN(c4nsc5ccccc45)CC3)cccc21` (configuration not stated): 25 nM and 0.59 nM.
With `CC(=O)N1CCC(c2ccccc2)c2cccc(CCN3CCN(c4nsc5ccccc45)CC3)c21` (configuration not stated), the figures for the inhibitory constant (Ki) (at D(2) dopamine receptor; in assay [1]) were 12 nM and 2.15 nM, respectively.
In assay [1], `O=C1CC(c2ccccc2)c2cccc(CCN3CCN(c4nsc5ccccc45)CC3)c2N1` (configuration not stated) yielded a Ki of 0.18 nM.
For `CC1CC(=O)Nc2c(CCN3CCN(c4noc5ccccc45)CC3)cccc21` (configuration not stated), the values for the Ki (on D(2) dopamine receptor; in assay [1]) were > 100 nM and 190 nM, respectively.
On the same counts, the results for `CC(=O)N1CCC(C)c2cc(F)cc(CCN3CCN(c4nsc5ccccc45)CC3)c21` (configuration not stated) are 18 nM and 0.44 nM.
Take `O=C1CCc2cccc(CCN3CCN(c4nsc5ccccc45)CC3)c2N1`: the results for the Ki (at D(2) dopamine receptor; in assay [1]) were > 100 nM and 0.28 nM, respectively.
Consider `CC(=O)N1CCC(C)c2c(C)ccc(CCN3CCN(c4nsc5ccccc45)CC3)c21` (configuration not stated), for which the Ki at D(2) dopamine receptor is 12 nM; in assay [1], 0.75 nM.
On to `CC1CC(=O)Nc2c(CCN3CCN(c4noc5ccccc45)CC3)cc(F)cc21` (configuration not stated), for which the values for the Ki (on D(2) dopamine receptor; in assay [1]) were > 100 nM and 0.28 nM, respectively.
As for `Cc1cc(CCN2CCN(c3noc4ccccc34)CC2)c2c(c1)C(C)CC(=O)N2` (configuration not stated), the Ki stood at 35 nM at D(2) dopamine receptor and 0.28 nM in assay [1].
In the case of `Cc1ccc(CCN2CCN(c3nsc4ccccc34)CC2)c2c1C(C)CC(=O)N2` (configuration not stated), the results for the Ki (on D(2) dopamine receptor; in assay [1]) were 11 nM and 0.13 nM, respectively.
